From ChEMBL document CHEMBL4819003, “Optimization of novel oxidative DIMs as Nur77 modulators of the Nur77-Bcl-2 apoptotic pathway” (Eur J Med Chem, 2021)
pIC50, pKd: −log10 of the molar value. Active and inactive are the calls of the source. The rule behind the calls is not given here.

Columns and labels:
MDA-MB-231 [1] = assay: Induction of apoptosis in human MDA-MB-231 cells assessed as PARP cleavage at 0.5 uM measured after 6 hrs by western blot assay; assay type: functional, cell-based
Summary of the method: (§1)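 Cells exposed to 0.5 µM for 6 h. Lysates resolved by SDS-PAGE and blotted to PVDF, blocked in 5% milk/TBST, probed with primary antibodies at 1:1000, ECL detection. Apoptosis scored as the densitometric ratio of cleaved PARP band to intact PARP band; mean ± SD, n = 3.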

HCT-116 [2] = assay: Induction of apoptosis in human HCT-116 cells assessed as PARP cleavage at 0.5 uM measured after 6 hrs by western blot assay; assay type: functional, cell-based; summary of the method: as §1
BT-549 = assay: Cytotoxicity against human BT-549 cells assessed as inhibition of cell growth measured after 24 hrs by MTT assay; assay type: functional, cell-based; conditions: BT-549, 24 h
Summary of the method: (§2)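 MTT viability assay, 24 h exposure to a concentration series, 10^4 cells/well. Cancer lines were in DMEM (BT549, MDA-MB-231) or RPMI-1640 (HCT116, SW620) with 10% FBS. MCF10A and NCM460 were in DMEM with 20% FBS and 10 ng/ml EGF. MTT at 5 mg/mL for 4 h at 37 °C, formazan dissolved in DMSO, A490. IC50 from curve fit; mean ± SD, at least 6 experiments.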

MEF [3] = assay: Induction of apoptosis in mouse MEF cells deficient in Bcl2 assessed as PARP cleavage at 0.5 uM measured after 6 hrs by Western blot assay; assay type: functional, cell-based
Summary of the method: (§3)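 Wild-type, Nur77−/− or Bcl-2−/− mouse embryonic fibroblasts grown in DMEM with 10% FBS and treated with 0.5 µM for 6 h. PARP cleavage detected by western blot, primary antibodies at 1:1000, ECL.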

MDA-MB-231 [4] = assay: Cytotoxicity against human MDA-MB-231 cells assessed as inhibition of cell growth measured after 24 hrs by MTT assay; assay type: functional, cell-based; conditions: MDA-MB-231, 24 h; summary of the method: as §2
MEF [5] = assay: Induction of apoptosis in wild type mouse MEF cells assessed as PARP cleavage at 0.5 uM measured after 6 hrs by western blot assay; assay type: functional, cell-based; summary of the method: as §3
MEF [6] = assay: Induction of apoptosis in mouse MEF cells lacking Nur77 assessed as PARP cleavage at 0.5 uM measured after 6 hrs by western blot assay; assay type: functional, cell-based; summary of the method: as §3
HCT-116 [7] = assay: Cytotoxicity against human HCT-116 cells assessed as inhibition of cell growth measured after 24 hrs by MTT assay; assay type: functional, cell-based; summary of the method: as §2
SW-620 = assay: Cytotoxicity against human SW-620 cells assessed as inhibition of cell growth measured after 24 hrs by MTT assay; assay type: functional, cell-based; conditions: SW-620, 24 h; summary of the method: as §2
MCF-10A = assay: Cytotoxicity against human MCF-10A cells assessed as inhibition of cell growth measured after 24 hrs by MTT assay; assay type: cell-based; summary of the method: as §2
NCM460 = assay: Cytotoxicity against human NCM460 cells assessed as inhibition of cell growth measured after 24 hrs by MTT assay; assay type: cell-based; summary of the method: as §2
[8] = molecular target: T1, Nuclear receptor subfamily 4immunitygroup A member 1 (Homo sapiens, UniProt P22736); assay: Binding affinity to recombinant human N-terminal His-tagged Nur77-LBD (367 to 598 residues) expressed in Escherichia coli BL21 DE3 by surface plasmon resonance assay
Summary of the method: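 His-tagged human Nur77-LBD (367–598) from E. coli BL21 DE3, diluted to 0.05 mg/mL in 10 mM NaAc pH 5.0 and amine-coupled to a CM5 chip (~9000 RU). Compounds at 0.01–5 µM in PBS with 0.4% DMSO, 25 °C, 30 µL/min; 150 s association, 420 s dissociation, regeneration with 10 mM glycine-HCl pH 2.5. Reference- and blank-subtracted; Kd from global 1:1 kinetic fit.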

[9] = molecular target: T1, Nuclear receptor subfamily 4immunitygroup A member 1; assay: Binding affinity to recombinant human N-terminal His-tagged Nur77-LBD (367 to 598 residues) expressed in Escherichia coli BL21 DE3 by flourescence quenching assay
Summary of the method: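 Human Nur77-LBD (367–598), N-terminal His tag, pET15b in E. coli BL21 DE3, Ni resin purified. Nur77-LBD at 1 µM in PBS in a quartz cell, titrated with compound over 0.01–1 µM at 25 °C. Excitation 280 nm, emission scanned 300–500 nm; peak intensity at 330 nm versus compound concentration fitted to a reported formula for Kd.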

MDA-MB-231 [10] = assay: Induction of apoptosis in human MDA-MB-231 cells assessed as PARP cleavage at 0.5 uM measured after 6 hrs by western blot assay relative to Di(1H-indol-3-yl)(4-(trifluoromethyl)phenyl)methylium methanesulfonate; assay type: functional
Summary of the method: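 MDA-MB-231 in DMEM with 10% FBS, 0.5 µM for 6 h, then PARP western blot with 1:1000 primary antibodies and ECL. Cleaved PARP/PARP band intensity ratio expressed relative to the reference methylium methanesulfonate, whose ratio was set to 1. Mean ± SD, n = 3.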

T1 sequence (P22736 whole entry, the tested form may be a part): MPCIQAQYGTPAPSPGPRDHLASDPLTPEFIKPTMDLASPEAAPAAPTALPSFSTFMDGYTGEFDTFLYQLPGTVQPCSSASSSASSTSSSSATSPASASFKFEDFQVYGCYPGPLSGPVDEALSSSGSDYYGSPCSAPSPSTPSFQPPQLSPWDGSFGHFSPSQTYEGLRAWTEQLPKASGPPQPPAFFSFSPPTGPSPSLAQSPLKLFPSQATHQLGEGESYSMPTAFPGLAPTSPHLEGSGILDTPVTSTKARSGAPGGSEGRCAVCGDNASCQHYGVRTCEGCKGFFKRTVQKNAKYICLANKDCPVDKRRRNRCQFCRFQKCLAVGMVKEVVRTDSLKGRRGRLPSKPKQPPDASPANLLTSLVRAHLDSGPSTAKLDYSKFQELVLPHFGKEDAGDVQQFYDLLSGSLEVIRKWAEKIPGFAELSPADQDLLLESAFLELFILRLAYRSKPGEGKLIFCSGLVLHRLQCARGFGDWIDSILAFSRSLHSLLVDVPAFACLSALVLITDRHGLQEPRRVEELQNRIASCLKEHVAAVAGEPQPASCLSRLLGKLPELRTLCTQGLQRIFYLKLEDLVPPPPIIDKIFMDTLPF

Compound | Activity (MDA-MB-231 [1]) | Activity (HCT-116 [2]) | also measured
Clc1cccc([C+](c2c[nH]c3ccccc23)c2c[nH]c3ccccc23)c1 | inactive | Active | 
c1cncc([C+](c2c[nH]c3ccccc23)c2c[nH]c3ccccc23)c1 | inactive | Active | 
O=C(O)c1ccc([C+](c2c[nH]c3ccccc23)c2c[nH]c3ccccc23)cc1 | inactive | Active | 
Cc1cccc([C+](c2c[nH]c3ccccc23)c2c[nH]c3ccccc23)c1 | inactive | Active | 
Oc1ccccc1[C+](c1c[nH]c2ccccc12)c1c[nH]c2ccccc12 | inactive | inactive | 
COc1ccc([C+](c2c[nH]c3ccccc23)c2c[nH]c3ccccc23)cc1 | inactive | inactive | 
Clc1ccc([C+](c2c[nH]c3ccccc23)c2c[nH]c3ccccc23)cc1 | inactive | Active | 
c1ccc2c([C+](c3c[nH]c4ccccc34)c3c[nH]c4ccccc34)c[nH]c2c1 | inactive | Active | 
CCCn1cc([C+](c2ccc(C(F)(F)F)cc2)c2c[nH]c3ccccc23)c2ccccc21 | Active | Active | pIC50 (BT-549): 7.00; Activity (MEF [3]): inactive; pIC50 (MDA-MB-231 [4]): 6.77; Activity (MEF [5]): Active; Activity (MEF [6]): inactive; pIC50 (HCT-116 [7]; Homo sapiens, HCT-116, 24 h): 6.46; pIC50 (SW-620): 6.80; pIC50 (MCF-10A; Homo sapiens, MCF-10A, 24 h): 5.88; pIC50 (NCM460; Homo sapiens, NCM460, 24 h): 5.29
COC(=O)c1ccc([C+](c2c[nH]c3ccccc23)c2c[nH]c3ccccc23)cc1 | Active | Active | 
c1coc([C+](c2c[nH]c3ccccc23)c2c[nH]c3ccccc23)c1 | inactive | Active | 
CCCCCn1cc([C+](c2ccc(C(F)(F)F)cc2)c2c[nH]c3ccccc23)c2ccccc21 | inactive | inactive | 
Cn1cc([C+](c2ccc(C(F)(F)F)cc2)c2cn(C)c3ccccc23)c2ccccc21 | Active | inactive | 
CC(C)(C)c1ccc([C+](c2c[nH]c3ccccc23)c2c[nH]c3ccccc23)cc1 | inactive | inactive | 
FC(F)(F)c1ccc([C+](c2c[nH]c3ccccc23)c2c[nH]c3ccccc23)cc1 |  |  | pIC50 (HCT-116 [7]; hct-116): 6.59; pIC50 (MCF-10A; mcf-10a): 5.45; pIC50 (NCM460; ncm460): 5.29
c1ccc(-c2ccc([C+](c3c[nH]c4ccccc34)c3c[nH]c4ccccc34)cc2)cc1 | Active | Active | 
Oc1cccc([C+](c2c[nH]c3ccccc23)c2c[nH]c3ccccc23)c1 | inactive | Active | 
FC(F)(F)c1ccc([C+](c2c[nH]c3ccccc23)c2c[nH]c3ccccc23)c(C(F)(F)F)c1 | inactive | inactive | 

Compound | Activity (MDA-MB-231 [1]) | Activity (HCT-116 [2]) | also measured
COc1cccc([C+](c2c[nH]c3ccccc23)c2c[nH]c3ccccc23)c1 | inactive | Active | 
Fc1cccc([C+](c2c[nH]c3ccccc23)c2c[nH]c3ccccc23)c1 | Active | Active | 
CCn1cc([C+](c2ccc(C(F)(F)F)cc2)c2c[nH]c3ccccc23)c2ccccc21 | Active | Active | pIC50 (BT-549): 7.30; Activity (MEF [3]): inactive; pKd [8]: 7.44; pKd [9]: 7.18; pIC50 (MDA-MB-231 [4]): 7.10; Activity (MEF [5]): Active; Activity (MEF [6]): inactive; pIC50 (HCT-116 [7]; Homo sapiens, HCT-116, 24 h): 7.00; pIC50 (SW-620): 7.00; pIC50 (MCF-10A; Homo sapiens, MCF-10A, 24 h): 5.82; pIC50 (NCM460; Homo sapiens, NCM460, 24 h): 5.51
Oc1ccc([C+](c2c[nH]c3ccccc23)c2c[nH]c3ccccc23)cc1 | Active | inactive | 
CCCCn1cc([C+](c2ccc(C(F)(F)F)cc2)c2c[nH]c3ccccc23)c2ccccc21 | Active | Active | 
c1ccc2c([C+](c3c[nH]c4ccccc34)c3csc4ccccc34)c[nH]c2c1 | inactive | Active | 
O=[N+]([O-])c1ccc([C+](c2c[nH]c3ccccc23)c2c[nH]c3ccccc23)cc1 | inactive | Active | 
c1csc([C+](c2c[nH]c3ccccc23)c2c[nH]c3ccccc23)c1 | inactive | Active | 
FC(F)(F)c1ccccc1[C+](c1c[nH]c2ccccc12)c1c[nH]c2ccccc12 | inactive | inactive | 
FC(F)(F)c1ccc([C+](c2c[nH]c3ccccc23)c2c[nH]c3ccccc23)cn1 | Active | Active | pIC50 (BT-549): 7.30; Activity (MEF [3]): inactive; pIC50 (MDA-MB-231 [4]): 6.64; Activity (MEF [5]): Active; Activity (MEF [6]): inactive; pIC50 (HCT-116 [7]; Homo sapiens, HCT-116, 24 h): 6.46; pIC50 (SW-620): 6.85; pIC50 (MCF-10A; Homo sapiens, MCF-10A, 24 h): 5.53; pIC50 (NCM460; Homo sapiens, NCM460, 24 h): 5.09
Clc1ccccc1[C+](c1c[nH]c2ccccc12)c1c[nH]c2ccccc12 | inactive | inactive | 
CS(=O)(=O)[O-].c1ccc([C+](c2c[nH]c3ccccc23)c2c[nH]c3ccccc23)cc1 | Active | inactive | fold change (FC) (MDA-MB-231 [10]): 0.01
Cc1ccc([C+](c2c[nH]c3ccccc23)c2c[nH]c3ccccc23)cc1 | inactive | inactive | 
CCc1ccc([C+](c2c[nH]c3ccccc23)c2c[nH]c3ccccc23)cc1 | inactive | inactive | 
FC(F)(F)c1cccc([C+](c2c[nH]c3ccccc23)c2c[nH]c3ccccc23)c1.[Cl-] | Active | Active | pIC50 (BT-549): 7.15; pIC50 (MDA-MB-231 [4]): 6.54; pIC50 (HCT-116 [7]; Homo sapiens, HCT-116, 24 h): 6.51; pIC50 (SW-620): 6.89; pIC50 (MCF-10A; Homo sapiens, MCF-10A, 24 h): 5.30; fold change (FC) (MDA-MB-231 [10]): 1.76; pIC50 (NCM460; Homo sapiens, NCM460, 24 h): 5.00
Fc1ccc([C+](c2c[nH]c3ccccc23)c2c[nH]c3ccccc23)cc1 | Active | Active | 
Fc1ccccc1[C+](c1c[nH]c2ccccc12)c1c[nH]c2ccccc12 | inactive | inactive | 
